Experiments:
[1] = Cmax in Beagle dog at 2 mg/kg, iv administered as single dose by LC-MS/MS analysis; assay type: ADME, organism-based, Canis lupus familiaris; set-up: dose 2 mg/kg, route intravenous; settings: in vivo
Outline: (§1)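 Beagle dogs, 7−9 months, 8−12 kg, non-naive, fasted overnight; 3 dogs per iv or po group; dosed in 5% DMSO/5% solutol/90% saline. Serial blood into sodium heparin, plasma separated at 4 °C, stored −80 °C; LC-MS/MS quantitation; noncompartmental analysis, BLQs omitted.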

[2] = Clearance in Beagle dog at 2 mg/kg, iv administered as single dose by LC-MS/MS analysis; assay type: ADME, organism-based, Canis lupus familiaris; settings: in vivo; outline: as §1
[3] = Intrinsic clearance in human liver microsomes at 1 uM preincubated for 10 mins followed by NADPH addition measured up to 60 mins by LC-MS/MS analysis; assay type: ADME, microsome; settings: read-out: CLH
[4] = Oral bioavailability in Sprague-Dawley rat at 5 mg/kg administered as single dose by LC-MS/MS analysis; assay type: ADME, organism-based; settings: in vivo
Outline: (§2)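 Male Sprague−Dawley rats (6−7 weeks, 190−240 g), fasted overnight with food returned 4 h post-dose; 3 rats iv, 3 po; vehicle 5% DMSO, 5% solutol, 90% saline. Heparinized plasma frozen at −80 °C, analysed by LC-MS/MS; noncompartmental PK parameters, BLQ values excluded.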

[5] = Plasma concentration in Beagle dog at 2 mg/kg, iv administered as single dose after 24 hrs by LC-MS/MS analysis; assay type: ADME, organism-based, Canis lupus familiaris; outline: as §1
[6] = Plasma concentration in Beagle dog at 5 mg/kg, po administered as single dose after 24 hrs by LC-MS/MS analysis; assay type: ADME, organism-based, Canis lupus familiaris; outline: as §1
[7] = AUC (0 to 24 hrs) in Sprague-Dawley rat at 5 mg/kg, po administered as single dose by LC-MS/MS analysis; assay type: ADME, organism-based; set-up: time < 24 hr, dose 5 mg/kg, route oral; settings: in vivo; outline: as §2
[8] = AUC (0 to 24 hrs) in Sprague-Dawley rat at 2 mg/kg, iv administered as single dose by LC-MS/MS analysis; assay type: ADME, organism-based; set-up: dose 2 mg/kg, time < 24 hr, route intravenous; settings: in vivo; outline: as §2
[9] = AUC (0 to 24 hrs) in Beagle dog at 5 mg/kg, po administered as single dose by LC-MS/MS analysis; assay type: ADME, organism-based, Canis lupus familiaris; set-up: time < 24 hr, dose 5 mg/kg, route oral; settings: in vivo; outline: as §1
[10] = Intrinsic clearance in mouse liver microsomes at 1 uM preincubated for 10 mins followed by NADPH addition measured up to 60 mins by LC-MS/MS analysis; assay type: ADME, microsome; settings: read-out: CLH
[11] = Cmax in Beagle dog at 5 mg/kg, po administered as single dose by LC-MS/MS analysis; assay type: ADME, organism-based, Canis lupus familiaris; set-up: dose 5 mg/kg, route oral; settings: in vivo; outline: as §1
[12] = Clearance in Sprague-Dawley rat at 2 mg/kg, iv administered as single dose by LC-MS/MS analysis; assay type: ADME, organism-based; settings: in vivo; outline: as §2
[13] = Volume of distribution at steady state in Beagle dog at 2 mg/kg, iv administered as single dose by LC-MS/MS analysis; assay type: ADME, organism-based, Canis lupus familiaris; settings: in vivo, read-out: Vdss
Outline: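 Non-naive beagle dogs (7−9 months, 8−12 kg) were fasted overnight, with 3 animals in the iv group. Compound was given as a single dose in 5% DMSO, 5% solutol and 90% saline. Plasma was taken from heparinized blood at each time point and stored at −80 °C. Levels were measured by LC-MS/MS, with noncompartmental analysis and BLQ values omitted.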

[14] = AUC (0 to 24 hrs) in Beagle dog at 2 mg/kg, iv administered as single dose by LC-MS/MS analysis; assay type: ADME, organism-based, Canis lupus familiaris; set-up: dose 2 mg/kg, time < 24 hr, route intravenous; settings: in vivo; outline: as §1
[15] = Volume of distribution at steady state in Sprague-Dawley rat at 2 mg/kg, iv administered as single dose by LC-MS/MS analysis; assay type: ADME, organism-based; settings: in vivo, read-out: Vdss
Outline: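 Male Sprague−Dawley rats (6−7 weeks, 190−240 g) were fasted overnight, with food returned 4 h post-dose and n = 3 in the iv group. A single dose was given in 5% DMSO, 5% solutol and 90% saline. Heparinized plasma was separated at 4 °C and frozen at −80 °C. Concentrations were measured by LC-MS/MS, with parameters from noncompartmental analysis and BLQs excluded.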

[16] = (§3) Intrinsic clearance in dog liver microsomes at 1 uM preincubated for 10 mins followed by NADPH addition measured up to 60 mins by LC-MS/MS analysis; assay type: ADME, Canis lupus familiaris, microsome; settings: liver microsomes, read-out: CLH
[17] = Plasma concentration in Balb/c mouse at 12.5 mg/kg, po bid after 24 hrs by LC-MS/MS analysis; assay type: ADME, organism-based
[18] = Drug uptake in Balb/c mouse liver at 12.5 mg/kg, po bid after 24 hrs by LC-MS/MS analysis; assay type: ADME, organism-based; settings: read-out: Drug uptake
[19] = Half life in Beagle dog at 2 mg/kg, iv administered as single dose by LC-MS/MS analysis; assay type: ADME, organism-based, Canis lupus familiaris; settings: in vivo
[20] = Oral bioavailability in Beagle dog at 5 mg/kg administered as single dose by LC-MS/MS analysis; assay type: ADME, organism-based, Canis lupus familiaris; settings: in vivo
Liver = assay: as §3; assay type: ADME, Canis lupus familiaris, microsome; settings: microsomes, 1 h, 1 µM

Row | SMILES | CLint scaled at 1 µM [3] [mL/min/kg] | bioavailability [4] [%] | AUC(0-t) at 24 h [7] [ng·h/mL] | AUC(0-t) at 24 h [8] [ng·h/mL] | CLint scaled at 1 µM [10] [mL/min/kg] | clearance [12] [mL/min/kg] | Vd [15] [L/kg] | CLint scaled at 1 µM [16] [mL/min/kg] | other results
1 | CCOC(=O)C1=C(CN2CCOCC2)NC(c2nccs2)=NC1c1ccc(F)cc1Br (centres undefined) | 20 | 8.9 | 90 | 405 | 485 | 82.2 | 4.85 | – | Cmax [1]: 1420 ng/mL; clearance [2]: 16.6 mL/min/kg; concentration at 24 h [5]: 15 ng/mL; concentration at 24 h [6]: 9 ng/mL; AUC(0-t) at 24 h [9]: 1010 ng·h/mL; Cmax [11]: 391 ng/mL; Vd [13]: 15.8 L/kg; AUC(0-t) at 24 h [14]: 1470 ng·h/mL
2 | CCOC(=O)C1=C(CN2CCOC[C@H]2C(=O)O)NC(c2nccs2)=N[C@H]1c1ccc(F)cc1Br | 7 | 23.1 | 548 | 948 | 377 | 34.9 | 0.4 | 29 | –
3 | CCOC(=O)C1=C(CN2CCOC[C@@H]2CCC(=O)O)NC(c2nccs2)=N[C@H]1c1ccc(F)cc1Br | 23 | 54 | 572 | 423 | 316 | 78.7 | 1.53 | 46 | –
4 | CCOC(=O)C1=C(CN2CCO[C@H](CCC(=O)O)C2)NC(c2nccs2)=N[C@H]1c1ccc(F)cc1Br | 18 | 47.7 | 4900 | 4110 | 385 | 8.11 | 0.41 | 14 | concentration at 24 h [17]: 849 ng/mL; Cmax [1]: 2050 ng/mL; clearance [2]: 1.93 mL/min/kg; concentration at 24 h [18]: 361 ng/g; concentration at 24 h [5]: 47 ng/mL; concentration at 24 h [6]: 232 ng/mL; AUC(0-t) at 24 h [9]: 47900 ng·h/mL; Vd [13]: 0.76 L/kg; AUC(0-t) at 24 h [14]: 16500 ng·h/mL; half-life [19]: 5.71 h; bioavailability [20]: 114%
5 | CCOC(=O)C1=C(CN2CCO[C@H](C)[C@H]2C(=O)O)NC(c2nccs2)=N[C@H]1c1ccc(F)cc1Br | 5 | 44.5 | 1750 | 1610 | 89 | 20.6 | 0.37 | – | CLH (Liver): Stable
6 | CCOC(=O)C1=C(CN2CC(F)(F)C[C@@H]2CCC(=O)O)NC(c2nccs2)=N[C@H]1c1ccc(F)cc1Br | 21 | 41.3 | 999 | 965 | 362 | 34.4 | 0.77 | 55 | –
7 | CCOC(=O)C1=C(CN2CCO[C@@H](CCC(=O)O)C2)NC(c2nccs2)=N[C@H]1c1ccc(F)cc1Br | 21 | 41 | 436 | 430 | 281 | 77.3 | 1.24 | 11 | –
